“And” between values parts separate entries of the source, which are not always exact repeats. Identical values can stand only once. The source made the active and inactive calls.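 The calls were made as follows: active = compounds lowering reporter light with a fitted half-maximal dose no more than twice the top dose tested; inconclusive = flat curve at 30 to 70% inhibition, or poor fit; inactive = the rest.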
Key:
[1] = system: NIH3T3-HGL HSE-luciferase, MG132-induced, luminescence 8 h; assay: decrease of HSF-1-responsive luciferase luminescence – cell-based, NIH3T3, dry powder samples, dose response (AID 602268)
Procedure, shortened: (§1)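 Test system: NIH3T3-HGL cells, HSE-controlled luciferase reporter. Input: 4,000 cells per well. Buffer or medium: Opti-MEM, 2.5% fetal bovine serum. Reagent: MG132 proteasome inhibitor stressor, 2.5 µM final. Incubation: cells 24 h, compound 30 min, then MG132 8 h. Detection: Steady-Glo luminescence of luciferase.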

[2] = as above; details: NIH3T3-HGL HSE-luciferase, MG132-induced, luminescence 8 h; at 26 µM (top of the series)
Procedure, shortened: as §1

| SMILES | AC50 [1] [µM] | activity change, negative = inhibition [2] |
| --- | --- | --- |
| CC1=NNC(=O)/C1=C\c1cn(-c2ccccc2)nc1-c1ccc(Cl)cc1 | 1.46 | – |
| CCc1ccc(NC(=O)C2C3CCC(O3)C2C(=O)O)cc1 (stereo not given) | – | 7.59% (inactive) and -9.7% (inactive) |
| O=C1C=C(NCCN2CCOCC2)C(=O)c2cnccc21 | 2.37 | – |
| Oc1ccc(Br)cc1/C=N/Nc1ccccn1 | 1.72 | – |
| O=C(CCl)N1CCCC1c1ccc2c(c1)OCCO2 (stereo not given) | 0.949 | – |

Reference: PubChem BioAssay AID602268 (Broad Institute, 2012)
